Data reported in ChEMBL document CHEMBL1125582, “4-hydroxythiazole inhibitors of 5-lipoxygenase” (J Med Chem, 1991).
The source made the active and inactive calls. The rule behind the calls is not given here.

What was measured:
[1] = target: T1, Polyunsaturated fatty acid 5-lipoxygenase (Rattus norvegicus) (UniProt P12527); assay: The compound was tested for the in vitro inhibition of 5-lipoxygenase (5-lo) from the 20000 g supernatant of RBI-1 cells measured at a concentration of 30 uM; type: cell-based
T1 sequence (whole entry): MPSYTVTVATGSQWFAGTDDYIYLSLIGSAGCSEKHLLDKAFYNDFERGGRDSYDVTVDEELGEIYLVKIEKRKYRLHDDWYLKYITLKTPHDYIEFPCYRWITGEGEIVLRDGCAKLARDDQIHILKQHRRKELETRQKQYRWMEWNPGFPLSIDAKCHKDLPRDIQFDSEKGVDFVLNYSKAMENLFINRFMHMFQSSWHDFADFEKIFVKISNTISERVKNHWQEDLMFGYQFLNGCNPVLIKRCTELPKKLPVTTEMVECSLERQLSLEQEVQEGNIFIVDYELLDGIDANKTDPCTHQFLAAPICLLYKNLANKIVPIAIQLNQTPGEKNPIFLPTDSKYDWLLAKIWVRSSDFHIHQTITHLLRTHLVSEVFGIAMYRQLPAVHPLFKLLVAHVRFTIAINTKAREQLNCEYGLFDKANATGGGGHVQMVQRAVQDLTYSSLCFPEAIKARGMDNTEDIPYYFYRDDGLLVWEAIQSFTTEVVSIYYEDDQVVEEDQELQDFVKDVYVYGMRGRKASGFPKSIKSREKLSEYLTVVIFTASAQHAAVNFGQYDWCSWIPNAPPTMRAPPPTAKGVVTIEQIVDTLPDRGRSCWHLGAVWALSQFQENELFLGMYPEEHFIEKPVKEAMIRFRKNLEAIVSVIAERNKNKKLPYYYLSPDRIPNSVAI
Method in brief: (§1)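 20000g supernatant of homogenized RBL-1 cells (7.5 × 10⁶ cell equiv/mL) preincubated 20 min at 37 °C with inhibitor or 2% Me₂SO vehicle in pH 6.8 BES/PIPES buffer with EDTA, NaCl, 0.7 mM CaCl₂. Reaction started with 66 μM [¹⁴C]arachidonic acid. [¹⁴C]-5-HETE counted by scintillation, corrected for [³H]-5-HETE recovery.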

[2] = target: T2, Polyunsaturated fatty acid 5-lipoxygenase (Homo sapiens, UniProt P09917); assay: The compound was tested for the inhibition of 5-lipoxygenase (5-lo) in human whole blood (HWBL); type: tissue-based
T2 sequence (P09917 whole entry): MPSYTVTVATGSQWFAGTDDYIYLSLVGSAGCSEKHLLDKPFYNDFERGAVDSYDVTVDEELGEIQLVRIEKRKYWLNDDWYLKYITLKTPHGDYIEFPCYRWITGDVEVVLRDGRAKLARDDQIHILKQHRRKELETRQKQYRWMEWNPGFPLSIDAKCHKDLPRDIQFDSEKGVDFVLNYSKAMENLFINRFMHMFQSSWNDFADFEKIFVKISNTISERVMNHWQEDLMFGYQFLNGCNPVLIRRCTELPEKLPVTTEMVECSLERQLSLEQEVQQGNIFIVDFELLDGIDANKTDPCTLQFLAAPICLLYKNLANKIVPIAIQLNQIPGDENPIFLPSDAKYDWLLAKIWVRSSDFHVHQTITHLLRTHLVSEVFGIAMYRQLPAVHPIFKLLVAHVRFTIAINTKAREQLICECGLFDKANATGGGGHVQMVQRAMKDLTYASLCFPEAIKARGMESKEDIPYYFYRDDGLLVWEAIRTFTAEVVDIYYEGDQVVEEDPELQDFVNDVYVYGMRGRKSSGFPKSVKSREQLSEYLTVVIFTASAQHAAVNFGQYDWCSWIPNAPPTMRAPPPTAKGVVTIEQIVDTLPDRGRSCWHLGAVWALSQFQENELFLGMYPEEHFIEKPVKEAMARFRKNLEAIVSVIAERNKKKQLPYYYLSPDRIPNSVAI
Method in brief: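 Heparinized (20 units/mL) human blood preincubated 15 min at 37 °C with compound or vehicle. Challenged with A23187 in DMSO (final 50 μM) for 30 min, then chilled and centrifuged. Plasma extracted with 4 volumes methanol for at least 2 h at 3 °C. LTB₄ measured by RIA or EIA.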

[3] = target: T3, Polyunsaturated fatty acid 5-lipoxygenase (Rattus norvegicus, UniProt P12527); assay: In vitro inhibition of 5-lipoxygenase (5-lo) from the 20000 g supernatant of RBI-1 cells; type: cell-based
T3 sequence (P12527 whole entry): T1 sequence (whole entry)

[4] = target: T3, Polyunsaturated fatty acid 5-lipoxygenase; assay: Inhibition of 5-lipoxygenase (5-lo) in intact rat polymorphonuclear leukocyte RPMNL
Method in brief: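 Pleural PMNL from carrageenan-injected male Sprague-Dawley rats (200-250 g). Erythrocytes lysed with water, cells washed and held in HEPES/Earle's salts pH 7.0 with 1 mg/mL BSA. 5×10^6 cells preincubated 15 min at 37 °C with compound or DMSO (final 2%). Stimulated with A23187 (final 8.3 μM) for 10 min, stopped on ice. Methanol extracts assayed for LTB₄ by HPLC.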

[5] = target: T1, Polyunsaturated fatty acid 5-lipoxygenase (Rattus norvegicus); assay: The compound was tested for the in vitro inhibition of 5-lipoxygenase (5-lo) from the 20000 g supernatant of RBI-1 cells; NS indicates nonsignificant inhibition at 32 uM concentration; type: cell-based; method in brief: as §1
[6] = target: T1, Polyunsaturated fatty acid 5-lipoxygenase (Rattus norvegicus); assay: The compound was tested for the in vitro inhibition of 5-lipoxygenase (5-lo) from the 20000 g supernatant of RBI-1 cells at a concentration of 30 uM; type: cell-based; method in brief: as §1
[7] = target: T4, Arachidonate 12-lipoxygenase (Rattus norvegicus) (UniProt Q02759); assay: The compound was tested for the in vitro inhibition of platelet 12-lipoxygenase at a concentration of 30 uM
T4 sequence (whole entry): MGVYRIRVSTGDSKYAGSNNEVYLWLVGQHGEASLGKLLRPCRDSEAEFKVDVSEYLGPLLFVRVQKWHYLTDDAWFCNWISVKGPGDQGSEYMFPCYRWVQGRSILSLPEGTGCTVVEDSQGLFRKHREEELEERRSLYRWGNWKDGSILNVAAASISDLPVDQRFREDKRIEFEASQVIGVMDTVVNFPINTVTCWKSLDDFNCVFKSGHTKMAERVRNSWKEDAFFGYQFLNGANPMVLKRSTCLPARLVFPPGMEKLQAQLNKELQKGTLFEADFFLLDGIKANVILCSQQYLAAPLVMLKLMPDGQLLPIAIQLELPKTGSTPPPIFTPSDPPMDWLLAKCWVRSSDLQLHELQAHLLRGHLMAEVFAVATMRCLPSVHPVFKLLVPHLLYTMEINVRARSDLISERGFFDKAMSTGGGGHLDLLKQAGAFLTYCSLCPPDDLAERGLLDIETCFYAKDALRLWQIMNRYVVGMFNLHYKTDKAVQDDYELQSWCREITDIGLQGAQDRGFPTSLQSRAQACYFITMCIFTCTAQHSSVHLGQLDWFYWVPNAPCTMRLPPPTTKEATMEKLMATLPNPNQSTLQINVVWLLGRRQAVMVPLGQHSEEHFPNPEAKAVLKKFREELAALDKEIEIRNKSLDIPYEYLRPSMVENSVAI

[8] = test system: 15-lipoxygenase (Glycine max); assay: The compound was tested for the in vitro inhibition of 15-lipoxygenase of soybean at a concentration of 100 uM; conditions: at 100 µM
[9] = test system: cyclooxygenase (Ovis aries); assay: The compound was tested for the in vitro inhibition of Prostaglandin G/H synthase of sheep seminal vesicle at a concentration of 30 uM
[10] = target: T1, Polyunsaturated fatty acid 5-lipoxygenase (Rattus norvegicus); assay: The compound was tested for the in vitro inhibition of 5-lipoxygenase from the 20000 g supernatant of RBI-1 cells; NS indicates nonsignificant inhibition at 32 uM concentration; type: cell-based; method in brief: as §1
[11] = target: T4, Arachidonate 12-lipoxygenase (Rattus norvegicus); assay: The compound was tested for the in vitro inhibition of platelet 12-lipoxygenase at a concentration of 100 uM
[12] = test system: cyclooxygenase (Ovis aries); assay: The compound was tested for the in vitro inhibition of Prostaglandin G/H synthase of sheep seminal vesicle at a concentration of 100 uM
[13] = test system: 15-lipoxygenase (Glycine max); assay: The compound was tested for the in vitro inhibition of 15-lipoxygenase of soybean at a concentration of 10 uM; conditions: at 10 µM

O=C1CSC(c2cccnc2)=N1
inhibition [1]: 8%

CCCc1sc(-c2ccccc2)nc1OC(=O)NC
IC50 [2]: 5100 nM
IC50 [3]: 8800 nM
IC50 [4]: 400 nM

O=C(O)c1ccc(-c2nc(O)c(-c3ccccc3)s2)cc1
IC50 [3]: 1200 nM

CCCc1sc(-c2ccccc2)nc1OC(C)=O
IC50 [3]: 530 nM
IC50 [4]: 660 nM

COc1nc(-c2ccccc2)sc1-c1ccccc1
inhibition [5]: inactive

CCCc1sc(-c2ccccc2)nc1OC(=O)Nc1ccccc1
IC50 [3]: 460 nM
IC50 [4]: 1000 nM

Oc1sc(-c2ccccc2)nc1-c1ccccc1
IC50 [3]: 6900 nM

Cc1ccc(-c2nc(O)c(-c3ccccc3)s2)cc1
IC50 [2]: 740 nM
IC50 [3]: 800 nM

Oc1nc(-c2cccnc2)sc1-c1ccccc1
IC50 [2]: 2900 nM
IC50 [3]: 1100 nM

Cc1sc(-c2ccc(SC(F)(F)F)cc2)nc1O
IC50 [3]: 2700 nM

Nc1nc(-c2ccccc2)sc1-c1ccccc1
inhibition [5]: inactive

COC(=O)Cc1sc(-c2ccccc2)nc1O
IC50 [4]: 2100 nM

Cc1sc(-c2ccc(-c3ccccc3)cc2)nc1O
inhibition [6]: 40%

Cc1sc(-c2ccccn2)nc1O
IC50 [3]: 2100 nM

CCCCC(=O)Oc1nc(-c2ccccc2)sc1-c1ccccc1
IC50 [3]: 9100 nM

CC(=O)Oc1nc(-c2ccc(-c3ccccc3)cc2)sc1-c1ccccc1
IC50 [3]: 1400 nM
IC50 [4]: 900 nM

Oc1nc(-c2ccccc2)sc1-c1ccccc1
inhibition [7]: 12%
inhibition [8]: 50%
inhibition [9]: 47%

CCCCCC(=O)Oc1nc(-c2ccccc2)sc1-c1ccccc1
IC50 [3]: 1300 nM
IC50 [4]: 500 nM

Cc1sc(-c2ccncc2)nc1O
IC50 [3]: 14000 nM

CCCCc1sc(-c2ccccc2)nc1OC(C)=O
IC50 [4]: 500 nM

Cc1nc(O)c(C)s1
inhibition [10]: inactive

CCCCC/C=C/C/C=C/C/C=C/C/C=C/CCCC(=O)NO
IC50 [3]: 2200 nM

COc1ccc(-c2nc(O)c(C)s2)cc1
IC50 [3]: 1100 nM

Cc1ccc(-c2nc(O)c(C)s2)cc1
IC50 [4]: 1200 nM

Cc1sc(-c2ccco2)nc1O
IC50 [3]: 2400 nM

CCCc1sc(-c2ccccc2)nc1OC(=O)OCc1ccccc1
IC50 [3]: 2800 nM
IC50 [4]: 1200 nM

CCCCCC/C(O)=C\C/C=C\C/C=C\C=C\CCCCC(=O)O
IC50 [3]: 7300 nM

CC(=O)Oc1nc(-c2ccc(C(=O)O)cc2)sc1C
IC50 [3]: 14000 nM

Cc1sc(-c2ccc([N+](=O)[O-])cc2)nc1O
IC50 [3]: 1600 nM

CCOC(=O)Cc1nc(O)c(C)s1
inhibition [5]: inactive

Cc1sc(-c2ccc(C(F)(F)F)cc2)nc1O
IC50 [3]: 2500 nM

CCOC(=O)c1nc(O)c(C)s1
inhibition [5]: inactive

Cc1sc(-c2ccc(N)cc2)nc1O
IC50 [3]: 15000 nM

COc1ccc(-c2nc(O)c(-c3ccccc3)s2)cc1
inhibition [11]: 6%
IC50 [2]: 2400 nM
IC50 [3]: 370 nM
IC50 [4]: 450 nM
inhibition [8]: 22%
inhibition [12]: 25%

Cc1sc(N)nc1O
inhibition [10]: inactive

Cc1sc(-c2ccc(C(N)=O)cc2)nc1O
IC50 [3]: 4800 nM

Cc1sc(-c2ccc(S(N)(=O)=O)cc2)nc1O
IC50 [3]: 2200 nM

CCOC(=O)c1sc(-c2ccccc2)nc1O
inhibition [6]: 17%

Cc1sc(-c2cccs2)nc1O
IC50 [3]: 1400 nM

Cc1sc(-c2cnc3ccccc3c2)nc1O
IC50 [3]: 16000 nM

O=C(O)Cc1sc(-c2ccccc2)nc1O
inhibition [6]: 24%

O=C1CSC(c2ccccc2)=N1
inhibition [1]: 26%

Cc1sc(-c2ccccc2)nc1O
inhibition [11]: 51%
inhibition [13]: 44%
inhibition [9]: 32%

Cc1nc(O)c(-c2ccccc2)s1
IC50 [2]: 5100 nM
IC50 [3]: 700 nM

CCCCNC(=O)Oc1nc(-c2ccccc2)sc1CCC
IC50 [2]: 5500 nM
IC50 [3]: 24000 nM
IC50 [4]: 800 nM

Oc1nc(-c2ccc(F)cc2)sc1-c1ccccc1
inhibition [11]: 0%
IC50 [2]: 470 nM
IC50 [3]: 500 nM
inhibition [8]: 16%
inhibition [12]: 20%

Cc1sc(-c2ccc(C(=O)O)cc2)nc1O
IC50 [3]: 30000 nM

CC(=O)Oc1nc(-c2ccccc2)sc1-c1ccccc1
IC50 [2]: 450 nM
IC50 [3]: 400 nM

Oc1nc(-c2ccc(-c3ccccc3)cc2)sc1-c1ccccc1
IC50 [3]: 2200 nM

CCCc1sc(-c2ccccc2)nc1OS(C)(=O)=O
inhibition [5]: inactive

Cc1sc(C(=O)O)nc1O
inhibition [5]: inactive

COC(=O)c1ccc(-c2nc(O)c(C)s2)cc1
inhibition [11]: 0%
inhibition [13]: 52%
inhibition [9]: 6%

Oc1nc(-c2ccccc2)sc1CCc1ccccc1
inhibition [11]: 3%
inhibition [8]: 34%
inhibition [12]: 11%

Oc1nc(-c2ccncc2)sc1-c1ccccc1
IC50 [3]: 540 nM

Cc1sc(NN)nc1O
inhibition [10]: inactive

CC(=O)c1ccc(-c2nc(O)c(C)s2)cc1
IC50 [3]: 1400 nM

CCCCc1sc(-c2ccccc2)nc1O
IC50 [3]: 18000 nM

CCCc1sc(-c2ccccc2)nc1OC(=O)OCC
IC50 [2]: 4500 nM
IC50 [4]: 700 nM

Cc1sc(-c2cc[nH]n2)nc1O
IC50 [3]: 31000 nM
